Experimental data from paper PMC6664420 (Drug Design, Development and Therapy, 2019).

Legend:
[1] = Pharmacokinetics after a single oral dose in healthy volunteers; type: in vivo, human
Method in brief: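 Healthy men aged 20–50 y received a double-blind single oral dose of test compound mesylate (40–1280 mg) fasted; at 640 mg, dosing was repeated fed in period 2. Plasma was sampled from predose to 48 h, and urine was collected over 0–6, 6–12, 12–24 and 24–48 h. Analysis was UPLC-MS/MS, positive mode. Non-compartmental: linear-up/log-down AUC0-t. Dose proportionality used 95% CI of log-log slope. Food effect used a mixed-model GMR with 90% CI.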

[2] = Safety and tolerability after a single oral dose in healthy volunteers; type: in vivo, human
Method in brief: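 Single-dose, double-blind, placebo-controlled (8:2 active:placebo) escalation in healthy men; tolerability through 48 h post-dose decided escalation. Monitoring covered AEs, physical exam, vital signs, 12-lead ECG, clinical laboratory tests, protein electrophoresis, and continuous pulse oximetry for 4 h post-dose. QTcmax and ΔQTcmax per dose group were compared with placebo by ANOVA and Dunnett's test, P<0.05.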

[3] = mice model; no method or reference given; cited from earlier work
[4] = no method or reference given; cited from earlier work
[5] = rats; ref Investigator's brochure, unpublished data; cited from earlier work
hERG current = details: preclinical study; ref Investigator's brochure, unpublished data; cited from earlier work
Gram-negative pathogens = details: ref Investigator's brochure, unpublished data; cited from earlier work
Streptococcus pneumonia = details: ref Investigator's brochure, unpublished data; cited from earlier work
[6] = cited from earlier work
[7] = all groups, total includes 1 placebo case per Table 2

Compound: CC(C)(C)[C@H](NC(=O)[C@H](CC1CCCC1)CN(O)C=O)C(=O)N1CCC(NCc2cc(F)c(F)cc2F)CC1 [IDP-73152]
- effect of food on terminal half-life ([1]; 640 mg, fed vs fasted, P=0.779): not affected by food intake
- GMR (with 90% CI) of AUC0-t, fed vs fasted ([1]; 640 mg, high-fat meal): 0.862 (0.811–0.917)
- GMR (with 90% CI) of Cmax, fed vs fasted ([1]; 640 mg, high-fat meal): 0.638 (0.563–0.723)
- decrease of Cmax by food ([1]; 640 mg, high-fat meal, fed vs fasted): 36.2%
- decrease of Cmax by food ([1]; 640 mg, high-fat meal, fed vs fasted, listed as IDP-73152 mesylate): 36%
- dose proportionality of AUC0-t ([1]; all dose ranges (40–1280 mg)): more than dose-proportional
- dose proportionality of AUC0-t ([1]; range of 40–320 mg): dose-proportional
- plasma level relative to MIC ([1]; single dose of 1280 mg, 12 hrs post-dose): above MIC level
- Incidence of drug-related AE: Diarrhoea ([2]; 160 mg, N=8): 1
- Incidence of drug-related AE: Nausea ([2]; 160 mg, N=8): 1
- Incidence of drug-related AE: Abdominal pain ([2]; 320 mg, N=8): 1
- Incidence of drug-related AE: Epigastric discomfort ([2]; 320 mg, N=8): 1
- Incidence of drug-related AE: Abdominal discomfort ([2]; 640 mg, fasted state, N=8): 1
- Incidence of drug-related AE: Headache ([2]; 1280 mg, N=8): 1
- Incidence of drug-related AE: Nausea ([2]; 1280 mg, N=8): 4
- severity of AEs ([2]; all dose groups): mild severity and not serious
- drug-related headache, total [2, 7]: 2 cases
- drug-related nausea, total [2, 7]: 6 cases
- tolerability ([2]; single oral dose of up to 1280 mg): well tolerated
- mean tmax [3]: 30 min
- terminal half-life [3]: 63 min
- volume of distribution [3]: 1.71 L/kg
- bound to plasma protein [4]: 95.4%
- distribution coefficient of the liver [5]: approximately 6.0
- distribution coefficient of the lung [5]: ~3.5
- inhibition of the hERG current (hERG current): concentration-dependent inhibition
- MIC against Gram-negative pathogens (Gram-negative pathogens): unfavorable MIC value
- PK/PD dependence of the antibiotic effect (Streptococcus pneumonia): AUC-dependent
- in vitro antimicrobial activity, minimal inhibitory concentration (MIC) [6]: comparable to that of linezolid and vancomycin
